From ChEMBL document CHEMBL1156597, “Structure-activity relationship of kahalalide F synthetic analogues” (J Med Chem, 2008)

Assays:
[1] = tested on: DU-145; test: Cytotoxicity against human DU145 cells after 48 hrs by SRB assay; type: functional, cell-based; settings: Homo sapiens, DU-145, 48 h; for CC50: read-out: LC50 (the source's name)
Method in brief: (§1)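 Cells grown in RPMI 1640 with 10% FBS and penicillin/streptomycin at 37 °C and 5% CO₂, trypsinized, then seeded at 5 × 10³/well. After 18 h drug-free attachment, samples in DMSO/EtOH/PBS (0.5:0.5:99) were added for 48 h continuous exposure. Cells were fixed with cold TCA (1 h, 4 °C) and stained with SRB (10 min). Tris-solubilized stain read at 490 nm. Triplicate wells, mean ± SD; GI₅₀ derived.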

[2] = tested on: LNCaP; test: Cytotoxicity against human LNcaP cells after 48 hrs by SRB assay; type: functional; settings: for CC50: read-out: LC50 (the source's name); method in brief: as §1
[3] = Cytotoxicity against human IGROV cells after 48 hrs by SRB assay; type: functional; settings: for CC50: read-out: LC50 (the source's name); method in brief: as §1
[4] = Cytotoxicity against human IGROV-ET cells after 48 hrs by SRB assay; type: functional; settings: for CC50: read-out: LC50 (the source's name); method in brief: as §1
[5] = tested on: SK-BR-3; test: Cytotoxicity against human SKBR3 cells after 48 hrs by SRB assay; type: functional; settings: SK-BR-3, 48 h; for GI50: read-out: GI50; for CC50: read-out: LC50 (the source's name); method in brief: as §1
[6] = tested on: SK-MEL-28; test: Cytotoxicity against human SK-MEL-28 cells after 48 hrs by SRB assay; type: functional, cell-based; settings: Homo sapiens, SK-MEL-28, 48 h; for CC50: read-out: LC50 (the source's name); method in brief: as §1
[7] = tested on: A549; test: Cytotoxicity against human A549 cells after 48 hrs by SRB assay; type: functional, cell-based; settings: Homo sapiens, A549, 48 h; method in brief: as §1
[8] = tested on: K562; test: Cytotoxicity against human K562 cells after 48 hrs by SRB assay; type: functional; settings: K562, 48 h; for CC50: read-out: LC50 (the source's name); method in brief: as §1
[9] = tested on: PANC-1; test: Cytotoxicity against human PANC1 cells after 48 hrs by SRB assay; type: functional; settings: PANC-1, 48 h; for CC50: read-out: LC50 (the source's name); method in brief: as §1
[10] = tested on: HT-29; test: Cytotoxicity against human HT29 cells after 48 hrs by SRB assay; type: functional, cell-based; settings: Homo sapiens, HT-29, 48 h; for CC50: read-out: LC50 (the source's name); method in brief: as §1
[11] = tested on: LoVo; test: Cytotoxicity against human LoVo cells after 48 hrs by SRB assay; type: functional; settings: for CC50: read-out: LC50 (the source's name)
[12] = tested on: LoVo; test: Cytotoxicity against human doxorubicin resistant LoVo cells after 48 hrs by SRB assay; type: functional; settings: for CC50: read-out: LC50 (the source's name); method in brief: as §1
[13] = tested on: HeLa; test: Cytotoxicity against human HeLa cells after 48 hrs by SRB assay; type: functional; settings: for CC50: read-out: LC50 (the source's name); method in brief: as §1
[14] = Cytotoxicity against human HeLa-APL cells after 48 hrs by SRB assay; type: functional; method in brief: as §1

C/C=C1\NC(=O)[C@H](Cc2ccccc2)NC(=O)[C@@H](C(C)C)NC(=O)[C@@H]([C@H](C)CC)NC(=O)[C@H](NC(=O)[C@H](NC(=O)[C@H](CCCN)NC(=O)[C@H]2CCCN2C(=O)[C@H](NC(=O)[C@@H](NC(=O)[C@@H](NC(=O)[C@H](NC(=O)C(F)(F)C(F)(F)C(F)(F)C(F)(F)C(F)(F)C(F)(F)F)C(C)C)[C@@H](C)O)C(C)C)C(C)C)[C@H](C)CC)[C@H](C)OC(=O)[C@H](C(C)C)NC1=O
GI50 [1]: 614 nM | GI50 ([1]; read-out: GI50): 534 nM | CC50 [1]: 708 nM | GI50 [2]: 758 nM | TGI [2]: 757 nM | CC50 [2]: 753 nM | GI50 [3]: 584 nM | GI50 ([3]; read-out: GI50): 854 nM | CC50 [3]: 459 nM | GI50 [4]: 814 nM | GI50 ([4]; read-out: GI50): 697 nM | CC50 [4]: 1040 nM | TGI [5]: 453 nM | GI50 [5]: 291 nM | CC50 [5]: 578 nM | GI50 [6]: 765 nM | GI50 ([6]; read-out: GI50): 734 nM | CC50 [6]: 794 nM | GI50 [7]: 745 nM | LC50 [7]: 865 nM | GI50 ([7]; read-out: GI50): 636 nM | GI50 [8]: 830 nM | TGI [8]: 1010 nM | CC50 [8]: 1220 nM | GI50 [9]: 2320 nM | TGI [9]: 3460 nM | CC50 [9]: 2000 nM | GI50 [10]: 513 nM | TGI [10]: 520 nM | CC50 [10]: 563 nM | GI50 [11]: 1160 nM | TGI [11]: 1180 nM | CC50 [11]: 798 nM | GI50 [12]: 286 nM | TGI [12]: 289 nM | CC50 [12]: 290 nM | GI50 [13]: 961 nM | TGI [13]: 947 nM | CC50 [13]: 931 nM | GI50 [14]: 596 nM | LC50 (concentration giving 50% net cell kill) [14]: 1200 nM | TGI [14]: 888 nM

C/C=C1\NC(=O)[C@H](Cc2ccccc2)NC(=O)[C@@H](C(C)C)NC(=O)[C@@H]([C@H](C)CC)NC(=O)[C@H](NC(=O)[C@H](NC(=O)[C@H](CCCN)NC(=O)[C@H]2CCCN2C(=O)[C@H](NC(=O)[C@@H](NC(=O)[C@@H](NC(=O)[C@@H](CCCN)NC(=O)CCCC(C)C)[C@@H](C)O)C(C)C)C(C)C)[C@H](C)CC)[C@H](C)OC(=O)[C@H](C(C)C)NC1=O
TGI [1]: 1270 nM | GI50 ([1]; read-out: GI50): 1160 nM | CC50 [1]: 1170 nM | GI50 [2]: 853 nM | TGI [2]: 1170 nM | CC50 [2]: 950 nM | GI50 [3]: 630 nM | GI50 ([3]; read-out: GI50): 1130 nM | CC50 [3]: 382 nM | GI50 [4]: 806 nM | GI50 ([4]; read-out: GI50): 103 nM | CC50 [4]: 559 nM | TGI [5]: 1770 nM | GI50 [5]: 1720 nM | CC50 [5]: 907 nM | TGI [6]: 1150 nM | GI50 ([6]; read-out: GI50): 1140 nM | CC50 [6]: 1160 nM | GI50 [7]: 888 nM | LC50 [7]: 3840 nM | GI50 ([7]; read-out: GI50): 747 nM | GI50 [8]: 877 nM | TGI [8]: 1120 nM | CC50 [8]: 1910 nM | GI50 [9]: 1420 nM | TGI [9]: 1240 nM | CC50 [9]: 1760 nM | CC50 [10]: 4270 nM | CC50 [11]: 330 nM | CC50 [12]: 296 nM | GI50 [13]: 1370 nM | TGI [13]: 1400 nM | CC50 [13]: 1030 nM | GI50 [14]: 1100 nM | LC50 (concentration giving 50% net cell kill) [14]: 965 nM | TGI [14]: 1070 nM

C/C=C1\NC(=O)[C@H](Cc2ccccc2)NC(=O)[C@@H](C(C)C)NC(=O)[C@@H]([C@H](C)CC)NC(=O)[C@H](NC(=O)[C@H](NC(=O)[C@H](CCCN)NC(=O)[C@H]2CCCN2C(=O)[C@H](NC(=O)[C@H](CCC(=O)O)NC(=O)[C@@H](NC(=O)[C@H](NC(=O)CCCC(C)C)C(C)C)[C@@H](C)O)C(C)C)[C@H](C)CC)[C@H](C)OC(=O)[C@H](C(C)C)NC1=O
CC50 [1]: 1660 nM | CC50 [2]: 1370 nM | CC50 [3]: 842 nM | CC50 [4]: 632 nM | CC50 [5]: 1040 nM | CC50 [6]: 1820 nM | LC50 [7]: 1790 nM | CC50 [8]: 1890 nM | CC50 [9]: 2270 nM | CC50 [10]: 2330 nM | CC50 [11]: 3860 nM | CC50 [12]: 3670 nM | CC50 [13]: 1350 nM | LC50 (concentration giving 50% net cell kill) [14]: 1420 nM
